Experimental data taken from ChEMBL document CHEMBL1138476 (J Med Chem, 2009).

Tests used:
[1] = biological target: T1, Corticotropin-releasing factor receptor 1 (Rattus norvegicus, UniProt P35353); test: Displacement of [125I]Tyro-rat/human CRF from CRF1 receptor in rat cortical membrane by gamma counting; assay type: cell membranes
T1 sequence (P35353 whole entry): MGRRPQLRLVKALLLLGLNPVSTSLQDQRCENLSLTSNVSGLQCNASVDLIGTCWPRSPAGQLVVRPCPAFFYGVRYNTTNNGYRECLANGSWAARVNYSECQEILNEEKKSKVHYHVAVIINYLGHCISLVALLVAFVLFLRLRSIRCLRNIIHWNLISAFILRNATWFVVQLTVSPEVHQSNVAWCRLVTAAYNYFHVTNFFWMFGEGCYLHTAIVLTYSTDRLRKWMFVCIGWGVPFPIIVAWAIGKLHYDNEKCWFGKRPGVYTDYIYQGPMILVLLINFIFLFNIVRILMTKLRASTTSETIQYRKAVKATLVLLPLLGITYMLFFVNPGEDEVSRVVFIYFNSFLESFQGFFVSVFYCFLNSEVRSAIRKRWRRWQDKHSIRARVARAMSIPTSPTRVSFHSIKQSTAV
How it was run: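 Binding to CRF receptors in rat cortical homogenate.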

[2] = tested on: Rattus norvegicus; test: Effect on gastrointestinal motility in fasted Sprague-Dawley rat assessed as distance of charcoal moved from stomach to cecum at 3 mg/kg, po (RVb= 42.1+/-1.8 %)
[3] = tested on: Rattus norvegicus; test: Toxicity in rat assessed as time spent on rotarod at 30 mg/kg, po after 1 hr by rotarod test; assay type: organism-based; parameters: dose 30 mg/kg, route oral; conditions: in vivo
How it was run: (§1)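 Rats, n = 8 per dose, dosed po in 0.25% Methocel 1 h before testing, at 0, 1.0, 3.0, 10, 30 and 100 mg/kg. Read-out is time on rotorod (s), mean ± SEM, compared with the vehicle (zero-dose) group.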

[4] = tested on: Rattus norvegicus; test: Toxicity in rat assessed as time spent on rotarod at 3 mg/kg, po after 1 hr by rotarod test; assay type: organism-based; parameters: dose 3 mg/kg, route oral; conditions: in vivo; how it was run: as §1
[5] = tested on: Rattus norvegicus; test: Toxicity in rat assessed as total distance traveled at 3 mg/kg, po after 1 hr by spontaneous locomotor test; assay type: organism-based; parameters: dose 3 mg/kg, route oral; conditions: in vivo
How it was run: (§2)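 Rat spontaneous locomotor activity test with oral dosing in 0.25% Methocel 1 h before testing, at doses up to 100 mg/kg. Values are mean ± SEM, with N rats per group, compared with the vehicle (zero-dose) group.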

[6] = tested on: Rattus norvegicus; test: Toxicity in rat assessed as total distance traveled at 100 mg/kg, po after 1 hr by spontaneous locomotor test; assay type: organism-based; parameters: dose 100 mg/kg, route oral; conditions: in vivo; how it was run: as §2
[7] = tested on: Rattus norvegicus; test: Toxicity in rat assessed as total distance traveled at 30 mg/kg, po after 1 hr by spontaneous locomotor test; assay type: functional; how it was run: as §2
[8] = tested on: Rattus norvegicus; test: Toxicity in rat assessed as total distance traveled at 10 mg/kg, po after 1 hr by spontaneous locomotor test; assay type: functional; how it was run: as §2
[9] = tested on: Rattus norvegicus; test: Toxicity in rat assessed as time spent on rotarod at 10 mg/kg, po after 1 hr by rotarod test; assay type: organism-based; parameters: dose 10 mg/kg, route oral; conditions: in vivo; how it was run: as §1
[10] = Lipophilicity log P of the compound; assay type: physicochemical; conditions: octanol/water
[11] = Aqueous solubility at pH 7; assay type: physicochemical; conditions: aqueous medium
[12] = Cmax in rat at 5 mg/kg, po; assay type: ADME, organism-based; parameters: dose 5 mg/kg, route oral; conditions: in vivo
How it was run: (§3)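 Rats (n = 3) received 1 mg/kg iv in 10% DMAC, 70% propylene glycol and deionized water, or 5 mg/kg orally in 0.5% methylcellulose.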

[13] = Tmax in rat at 5 mg/kg, po; assay type: ADME, organism-based; parameters: dose 5 mg/kg, route oral; conditions: in vivo
How it was run: (§4)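 Rats (n = 3) dosed iv at 1 mg/kg in 10% DMAC, 70% propylene glycol and deionized water, and orally at 5 mg/kg in 0.5% methylcellulose.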

[14] = Volume of distribution at steady state in chimpanzee at 0.5 mg/kg, iv; assay type: ADME, organism-based, Pan troglodytes; parameters: dose 0.5 mg/kg, route intravenous; conditions: in vivo, read-out: Vdss
How it was run: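 Single chimpanzee given 0.5 mg/kg iv over 10 min (0.2 mL/kg) in 10% DMAC, 70% propylene glycol and deionized water. EDTA blood taken predose, at 6, 15 and 30 min, and at 2 to 96 h.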

[15] = Volume of distribution at steady state in rat at 1 mg/kg, iv and 5 mg/kg, po; assay type: ADME, organism-based; conditions: in vivo, read-out: Vdss; how it was run: as §4
[16] = AUC (0 to infinity) in chimpanzee at 1 mg/kg, po; assay type: ADME, organism-based, Pan troglodytes; parameters: time infinity, dose 1 mg/kg, route oral; conditions: plasma
How it was run: (§5)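 Chimpanzee PK. Oral: 1 mg/kg in two alert animals, given as a 1 mg/mL suspension in 50–50 (v/v) 0.5% methylcellulose/Tang orange juice with 1% Tween-80. IV: 0.5 mg/kg in one animal in 10% DMAC, 70% propylene glycol and deionized water, infused over 10 min (0.2 mL/kg). EDTA blood was taken predose and at 2–96 h; iv sampling added 6, 15 and 30 min.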

[17] = AUC in Beagle dog at 1 mg/kg, po by cassette dosing; assay type: ADME, organism-based, Canis lupus familiaris; parameters: dose 1 mg/kg, route oral; conditions: plasma
[18] = Cmax in chimpanzee at 1 mg/kg, po; assay type: ADME, organism-based, Pan troglodytes; parameters: dose 1 mg/kg, route oral; conditions: in vivo; how it was run: as §5
[19] = Half life in Beagle dog at 1 mg/kg, po by cassette dosing; assay type: ADME, organism-based, Canis lupus familiaris; parameters: dose 1 mg/kg, route oral; conditions: in vivo
[20] = Oral bioavailability in chimpanzee at 1 mg/kg; assay type: ADME, organism-based, Pan troglodytes; conditions: in vivo
How it was run: (§6)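 Two alert chimpanzees were given 1 mg/kg po as a 1 mg/mL suspension in 50:50 (v/v) 0.5% methylcellulose and Tang orange juice containing 1% Tween-80. EDTA blood was taken predose and at 2–96 h. Bioavailability was calculated against a 0.5 mg/kg iv dose given to one animal.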

[21] = Half life in Beagle dog by discrete dosing; assay type: ADME, organism-based, Canis lupus familiaris; conditions: in vivo
[22] = Solubility in dilute HCl at pH 2.3; assay type: physicochemical
[23] = Clearance in rat at 1 mg/kg, iv and 5 mg/kg, po; assay type: ADME, organism-based; conditions: in vivo; how it was run: as §3
[24] = Clearance in chimpanzee at 0.5 mg/kg, iv; assay type: ADME, organism-based, Pan troglodytes; parameters: dose 0.5 mg/kg, route intravenous; conditions: in vivo; how it was run: as §5
[25] = Oral bioavailability in rat at 5 mg/kg; assay type: ADME, organism-based; conditions: in vivo
How it was run: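 Rats (n = 3) were dosed at 1 mg/kg iv in 10% DMAC, 70% propylene glycol and deionized water, and at 5 mg/kg po in 0.5% methylcellulose.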

[26] = Aqueous solubility at pH 7.4; assay type: physicochemical; conditions: aqueous medium
How it was run: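 Solubility measured in water at pH 7.4.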

[27] = AUC (0 to infinity) in chimpanzee at 0.5 mg/kg, iv; assay type: ADME, organism-based, Pan troglodytes; parameters: time infinity, dose 0.5 mg/kg, route intravenous; conditions: plasma; how it was run: as §5
[28] = Cmax in Beagle dog at 1 mg/kg, po by cassette dosing; assay type: ADME, organism-based, Canis lupus familiaris; parameters: dose 1 mg/kg, route oral; conditions: in vivo
[29] = Elimination half life in chimpanzee at 1 mg/kg, po; assay type: ADME, organism-based, Pan troglodytes; parameters: dose 1 mg/kg, route oral; conditions: in vivo, read-out: beta t1/2 (converted); how it was run: as §6
[30] = biological target: T1, Corticotropin-releasing factor receptor 1; test: Agonist activity at CRF1 receptor in rat pituitary cells
[31] = Elimination half life in chimpanzee at 0.5 mg/kg, iv; assay type: ADME, organism-based, Pan troglodytes; parameters: dose 0.5 mg/kg, route intravenous; conditions: in vivo, read-out: beta t1/2 (converted)
How it was run: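 One chimpanzee received 0.5 mg/kg iv over 10 min (0.2 mL/kg) in 10% DMAC, 70% propylene glycol and deionized water. Blood was drawn into EDTA predose and at 6, 15, 30 min and 2, 4, 6, 9, 12, 24, 36, 48, 72 and 96 h.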

CCCN(CCC)c1nc(C)nc2c(-c3ccc(OC)nc3C)c(C)nn12
IC50 [1]: 5.7 nM

CN1[C@@H]2CC[C@H]1C[C@@H](OC(=O)C(CO)c1ccccc1)C2 (mixture of isomers) [ATROPINE]
Activity [2]: 27.5%

CCCCN(CCC)c1nc(C)nc2c(-c3c(C)cc(N(C)C)nc3C)c(C)nn12
IC50 [1]: 12.8 nM

CCCCN(C)c1nc(C)nc2c(-c3ccc(OC)nc3C)c(C)nn12
IC50 [1]: 8.1 nM

CNC1=Nc2ccc(Cl)cc2C(c2ccccc2)=[N+]([O-])C1 [CHLORDIAZEPOXIDE]
Time [3]: 114 s
Time [4]: 227 s
Activity [5]: 4624 cm
Activity [6]: 1062 cm
Activity [7]: 2162 cm
Activity [8]: 3981 cm
Time [9]: 128 s

CCCCN(CC)c1nc(C)nc2c(-c3c(C)cc(N(C)C)nc3C)c(C)nn12
IC50 [1]: 32.8 nM

CCCCN(CC)c1nc(C)nc2c1c(C)cn2-c1c(C)cc(C)cc1C.Cl
logP [10]: > 5
solubility [11]: < 1 µg/mL

CCN(CC)c1nc(C)nc2c(-c3cnc(N(C)C)cc3C)c(C)nn12
IC50 [1]: 13.8 nM

CCC(CC)Nc1nc(C)nc2c(-c3ccc(OC)nc3C)c(C)nn12
IC50 [1]: 3.1 nM

COCCN(CCOC)c1nc(C)nc2c(-c3ccc(OC)cc3C)c(C)nn12.O=S(=O)(O)c1ccccc1
Cmax [12]: 851 nM
logP [10]: 4.76
Tmax [13]: 0.5 h
Vd [14]: 9.52 L/kg
Vd [15]: 14.6 L/kg
AUC(0-inf) [16]: 0.212 µM·h
AUC [17]: 1.66 µM·h
Cmax [18]: 27 nM
half-life [19]: 10.1 h
bioavailability [20]: 5.2%
half-life [21]: 27 h
solubility [22]: 2500 µg/mL
clearance [23]: 20 mL/min/kg
clearance [24]: 10.2 mL/min/kg
bioavailability [25]: 51%
solubility [26]: < 1 µg/mL
AUC(0-inf) [27]: 2.04 µM·h
Cmax [28]: 369 nM
half-life [29]: 16.5 h
IC50 [30]: 72.9 nM
half-life [31]: 20.2 h

CCCC(C)Nc1nc(C)nc2c(-c3ccc(OC)nc3C)c(C)nn12 (centres undefined)
AUC [17]: 0.955 µM·h
half-life [19]: 11.8 h
IC50 [1]: 3.5 nM
Cmax [28]: 156 nM

CCN(CC)c1nc(C)nc2c(-c3c(C)cc(N(C)C)nc3C)c(C)nn12
IC50 [1]: 58 nM

CCC(CC)Nc1nc(C)nc2c(-c3cnc(OC)cc3C)c(C)nn12
IC50 [1]: 3 nM

CCN(CCOC)c1nc(C)nc2c(-c3ccc(OC)nc3C)c(C)nn12
IC50 [1]: 6.6 nM

COCCN(CC1CC1)c1nc(C)nc2c(-c3ccc(OC)nc3C)c(C)nn12
AUC [17]: 1.73 µM·h
half-life [19]: 11.4 h
IC50 [1]: 3.1 nM
Cmax [28]: 314 nM

CC[C@H](C)Nc1nc(C)nc2c(-c3ccc(OC)nc3C)c(C)nn12
AUC [17]: 0.916 µM·h
half-life [19]: 7.9 h
IC50 [1]: 7 nM
Cmax [28]: 168 nM

CCCCC(C)Nc1nc(C)nc2c(-c3ccc(OC)nc3C)c(C)nn12 (centres undefined)
IC50 [1]: 5.1 nM

COCCNc1nc(C)nc2c(-c3c(C)cc(N(C)C)nc3C)c(C)nn12
IC50 [1]: > 10000 nM
